Columns and labels:
Assay type in all cases: functional
HT-29 = experiment: Growth inhibition of human HT-29 cells after 48 hrs by sulforhodamine B assay; conditions: HT-29, 48 h
Method in brief: (§1)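 Sulforhodamine B colorimetric assay following the NCI standard protocol, with doxorubicin as positive control. Each compound was tested at four concentrations in 10-fold dilutions (0.25 to 250). GI50, the concentration giving 50% growth reduction versus untreated control cells, was derived from dose–response curves.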

K562 = experiment: Growth inhibition of human K-562 cells after 48 hrs by sulforhodamine B assay; conditions: K562, 48 h; method in brief: as §1
OVCAR = experiment: Growth inhibition of human OVCAR cells after 48 hrs by sulforhodamine B assay; method in brief: as §1
[1] = Growth inhibition of human PCO3 cells after 48 hrs by sulforhodamine B assay; conditions: PCO3, 48 h; method in brief: as §1
786-0 = experiment: Growth inhibition of human 786-0 cells after 48 hrs by sulforhodamine B assay; conditions: 786-0, 48 h; method in brief: as §1
UACC-62 = experiment: Growth inhibition of human UACC-62 cells after 48 hrs by sulforhodamine B assay; conditions: UACC-62, 48 h; method in brief: as §1
MCF7 = experiment: Growth inhibition of human MCF7 cells after 48 hrs by sulforhodamine B assay; conditions: MCF7, 48 h; method in brief: as §1
[2] = Growth inhibition of human NCI-460 cells after 48 hrs by sulforhodamine B assay; conditions: NCI-460, 48 h; method in brief: as §1

Structure (SMILES) | GI50 (HT-29) [µM] | TGI (HT-29) [µM] | GI50 (K562) [µM] | TGI (K562) [µM] | GI50 (OVCAR) [µM] | TGI (OVCAR) [µM] | GI50 [1] [µM] | TGI [1] [µM] | GI50 (786-0) [µM] | TGI (786-0) [µM] | GI50 (UACC-62) [µM] | TGI (UACC-62) [µM] | GI50 (MCF7) [µM] | TGI (MCF7) [µM] | GI50 [2] [µM] | TGI [2] [µM] | LC50 (concentration causing 50% net cell kill) (K562) [µM] | LC50 (concentration killing 50% of cells) [1] [µM] | further results
CSc1nnc(-c2cc3c([nH]c4ccccc43)c(-c3ccccc3Cl)n2)n1N | 20.4 | > 100 | 1.92 | > 100 | 11.2 | 38.4 | 22.2 | > 100 | 16.8 | 93.5 | 18.6 | 59 | 20.1 | > 100 | 13.9 | 41.8 |  |  | LC50 (concentration killing 50% of the cells, NCI protocol) (OVCAR): > 100 µM; CC50 (786-0; read-out: LC50 (the source's name)): > 100 µM; LC50 (concentration killing 50% of cells, NCI protocol) (UACC-62): > 100 µM; LC50 (concentration for 50% net cell kill) [2]: > 100 µM
O=[N+]([O-])c1cccc(-c2nc(-c3n[nH]c(=S)o3)cc3c2[nH]c2ccccc23)c1 | 27.9 | > 100 | 11 | 86.7 | 22.3 | > 100 | 12.2 | 35.7 | 32.4 | > 100 | 24.1 | > 100 | 27.9 | > 100 | 73.4 | > 100 | > 100 | > 100 | 
CSc1nnc(-c2cc3c([nH]c4ccccc43)c(-c3ccccc3)n2)n1N | > 100 |  | 2.04 |  | > 100 |  | > 100 |  | > 100 |  | > 100 |  | > 100 |  | > 100 |  |  |  | 
Oc1ccc(-c2nc(-c3n[nH]c(=S)o3)cc3c2[nH]c2ccccc23)cc1 | > 100 | > 100 | 21.5 | 87 | > 100 | > 100 | 81.1 | > 100 | 94.9 | > 100 | > 100 | > 100 | 88.7 | > 100 | > 100 | > 100 | > 100 |  | 
S=c1[nH]nc(-c2cc3c([nH]c4ccccc43)c(-c3ccccc3)n2)o1 | 25.5 | > 100 | 15.3 | 54.4 | 31.8 | > 100 | 25.5 | > 100 | 27.9 | > 100 | > 100 | > 100 | 25.5 | > 100 | 20.6 | > 100 | > 100 |  | 
O=[N+]([O-])c1ccc(-c2nc(-c3n[nH]c(=S)o3)cc3c2[nH]c2ccccc23)cc1 | 31.3 | > 100 | 46.7 | > 100 | > 100 | > 100 | 26 | 99.2 | 73.1 | > 100 | 38 | > 100 | 27.6 | > 100 | > 100 | > 100 |  | > 100 | 
COc1ccc(-c2nc(-c3nnc(SC)o3)cc3c2[nH]c2ccccc23)cc1 | > 100 | > 100 | 0.18 | > 100 | 2.13 | > 100 | > 100 | > 100 | > 100 | > 100 | 29.1 | > 100 | 31.2 | > 100 | 1.28 | 56.6 |  |  | LC50 (concentration for 50% net cell kill) [2]: > 100 µM
COc1ccc(-c2nc(-c3n[nH]c(=S)o3)cc3c2[nH]c2ccccc23)cc1 | 20.3 | 55.3 | 26.4 | > 100 | > 100 | > 100 | 17.3 | 41.1 | 31.6 | > 100 | 16.8 | 47.2 | 24.9 | 97 | 9.2 | > 100 |  | > 100 | LC50 (concentration killing 50% of the cells present at the start) (HT-29): > 100 µM; LC50 (concentration killing 50% of cells, NCI protocol) (UACC-62): > 100 µM; LC50 (concentration killing 50% of cells) (MCF7): > 100 µM

Reference: ChEMBL document CHEMBL1151684, “Synthesis and antitumoral activity of novel 3-(2-substituted-1,3,4-oxadiazol-5-yl) and 3-(5-substituted-1,2,4-triazol-3-yl) beta-carboline derivatives” (2008)
